Reference: PMC9868102 (Cell chemical biology, 2023)
“Also recorded” adds a separate entry of the source.

How the values were obtained:
[1] = target: T1, human TG2 (Homo sapiens, UniProt P21980); settings: nucleophilic substrate; cited from earlier work
T1 sequence (P21980 1-687): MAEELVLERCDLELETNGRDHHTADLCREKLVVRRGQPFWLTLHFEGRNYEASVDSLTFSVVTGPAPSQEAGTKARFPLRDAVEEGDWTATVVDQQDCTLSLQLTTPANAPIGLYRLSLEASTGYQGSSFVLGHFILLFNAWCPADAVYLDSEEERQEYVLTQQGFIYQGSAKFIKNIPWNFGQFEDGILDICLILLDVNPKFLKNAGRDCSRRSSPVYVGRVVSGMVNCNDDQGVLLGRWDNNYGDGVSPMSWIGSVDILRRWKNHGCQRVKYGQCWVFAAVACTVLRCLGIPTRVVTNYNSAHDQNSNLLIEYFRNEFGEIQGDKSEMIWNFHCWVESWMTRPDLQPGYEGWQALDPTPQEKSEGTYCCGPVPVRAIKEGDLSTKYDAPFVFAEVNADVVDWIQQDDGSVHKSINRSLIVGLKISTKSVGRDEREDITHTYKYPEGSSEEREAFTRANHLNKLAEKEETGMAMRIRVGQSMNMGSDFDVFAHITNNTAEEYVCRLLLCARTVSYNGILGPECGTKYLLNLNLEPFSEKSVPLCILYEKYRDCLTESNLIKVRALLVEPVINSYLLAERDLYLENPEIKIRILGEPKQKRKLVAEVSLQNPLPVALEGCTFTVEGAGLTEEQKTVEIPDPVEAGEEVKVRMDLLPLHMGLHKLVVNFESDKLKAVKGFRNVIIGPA

[2] = tested on: wild-type MEFs; experiment: Labeling of wild-type MEFs by TG2 activity probes; format: cell-based, mouse; settings: for labeling/staining pattern: 1 μM HB230 (3 h) with 10 μM TRX, 5BP at 100 μM
Summary of the method: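 MEFs were grown in DMEM and seeded on glass-bottom plates for 3 days. TG2-knockout controls were E14.5 MEFs immortalised with SV40 large T. Media were replaced, then probe was added with recombinant human TRX for the whole 3 h treatment. Cells were washed in HBSS, fixed in 2% PFA for 10 min at RT, and stained with DAPI. Imaging was confocal with a 63x oil objective; probe was read on the 647 nm channel.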

[3] = tested on: clathrin mediated endocytosis / LRP-1 in NRK cells; experiment: Inhibition of clathrin/LRP-1 mediated endocytosis of 33mer and α2M in NRK cells; format: cell-based, rat; settings: for inhibition of large endocytic puncta (33mer + α2M): 12.5 mM MβCD, 20 μM Dyno-4a, 25 μM Pitstop
Summary of the method: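 Clathrin-endocytosis inhibitors used on NRK cells: MβCD 12.5 mM, Dyno-4a 20 μM, Pitstop 25 μM; Pitstop added 30 min before the other treatments. Then labelled α2M and Cy5-33mer for 1.5 h, HBSS washes, 2% PFA fix, DAPI, confocal for large double-labelled puncta.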

[4] = tested on: 9022 cells (HLA-DQ2 homozygous B-cell line); experiment: Cell surface presentation by HLA-DQ2 expressing 9022 B cells; format: cell-based, human; settings: 20 min prior to α2M and 33mer
Summary of the method: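 EBV-immortalised HLA-DQ2-homozygous B cells in RPMI with 10% FBS and 1% PenStrep, pelleted, resuspended and left 20 min at 37 °C to adhere on poly-L-lysine-coated glass. Cy5-33mer, α2M and 100 nM recombinant human TG2 (E. coli, His6) added for 2.5 h. Anti-HLA-DQ2 (1:50) then Alexa 488 secondary, each 20 min on ice, fixed, DAPI, confocal. Cells with surface HLA-DQ2/Cy5 overlay scored; 2-4 frames of 3-6 replicates.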

[5] = tested on: NRK cells; experiment: Endocytosis of fluorescent α2M in NRK cells with TG2 inhibitors or substrates; format: cell-based, rat
Summary of the method: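 Rat NRK cells kept in DMEM, split 1:4 to 1:10 every 2-4 days, and imaged as adherent cultures. Small-molecule inhibitors go on 30 min ahead of other additions. Recombinant α2M is purified from culture supernatant by zinc-affinity chromatography and then SEC. After 1.5 h, cells are washed 3× in HBSS, fixed in 2% PFA/PBS for 10 min at RT, DAPI-stained, and imaged by confocal microscopy under low light.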

[6] = target: T1, human TG2; settings: oxidant; without active site occupancy; cited from earlier work
[7] = target: T2, TG2 derivative lacking the C-terminal β-barrel domain (Homo sapiens, UniProt P21980); experiment: Kinetics of truncated TG2 lacking the C-terminal β-barrel domain; format: biochemical; settings: pH 7.2, 25 °C, triplicate
T2 sequence (P21980 1-586): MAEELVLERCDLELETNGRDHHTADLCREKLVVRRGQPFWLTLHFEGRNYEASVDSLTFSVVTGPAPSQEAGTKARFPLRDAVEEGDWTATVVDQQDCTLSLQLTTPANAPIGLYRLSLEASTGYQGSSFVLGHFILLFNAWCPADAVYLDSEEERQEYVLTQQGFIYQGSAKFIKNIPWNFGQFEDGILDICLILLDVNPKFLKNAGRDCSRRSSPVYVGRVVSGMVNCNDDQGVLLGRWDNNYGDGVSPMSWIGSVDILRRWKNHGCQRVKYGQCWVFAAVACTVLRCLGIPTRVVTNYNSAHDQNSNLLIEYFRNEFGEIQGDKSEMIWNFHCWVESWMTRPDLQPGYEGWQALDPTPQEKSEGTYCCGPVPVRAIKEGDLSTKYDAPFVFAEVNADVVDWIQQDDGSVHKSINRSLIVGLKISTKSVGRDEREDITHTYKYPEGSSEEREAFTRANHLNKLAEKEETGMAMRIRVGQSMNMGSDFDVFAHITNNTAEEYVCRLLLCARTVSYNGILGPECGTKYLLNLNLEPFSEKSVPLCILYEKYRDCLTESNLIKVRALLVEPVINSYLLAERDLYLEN
Summary of the method: (§1)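 Truncated human TG2 constructs with N-terminal His tags (residues 1-586 lacking β2; residues 1-460 lacking β1 and β2) were expressed in Rosetta2 E. coli and purified by Ni, anion exchange and SEC. The assay was GDH-coupled: 200 mM MOPS pH 7.2, 5 mM CaCl2, 10 mM α-ketoglutarate, 18 U/mL GDH, 0.5 mM NADH and Ac-PQLPF-NH2. Reduced enzyme was at 1 μM final, ± Expi293F-expressed human α2M. NADH loss was read at 340 nm for 60 min at 25 °C. Rates came from linear slopes; triplicate.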

[8] = target: T1, human TG2; experiment: TG2 steady-state kinetics of substrates, wild-type TG2 ± α2M and vs pH; format: biochemical; settings: for kcat: 200 mM MOPS pH 7.2, 5 mM CaCl2, 25 °C, 1 μM TG2, triplicate
Summary of the method: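 His6-tagged human TG2 from E. coli BL21(DE3) was purified by Ni-NTA and anion exchange, reduced, and desalted into PBS. It was assayed at 1 μM final, ± recombinant human α2M (Expi293F-expressed), with GDH/α-ketoglutarate/NADH coupling in 200 mM MOPS pH 7.2 with 5 mM CaCl2. Substrate was Ac-PQLPF-NH2 unless otherwise specified. Absorbance at 340 nm was followed for 60 min at 25 °C. Steady-state rates came from linear progress-curve slopes; triplicate.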

[9] = target: T3, TG2 derivative harboring the N-terminal and catalytic domains but lacking both β-barrel domains (Homo sapiens, UniProt P21980); experiment: Kinetics of truncated TG2 lacking both β-barrel domains; format: biochemical; settings: pH 7.2, 25 °C, triplicate
T3 sequence (P21980 1-460): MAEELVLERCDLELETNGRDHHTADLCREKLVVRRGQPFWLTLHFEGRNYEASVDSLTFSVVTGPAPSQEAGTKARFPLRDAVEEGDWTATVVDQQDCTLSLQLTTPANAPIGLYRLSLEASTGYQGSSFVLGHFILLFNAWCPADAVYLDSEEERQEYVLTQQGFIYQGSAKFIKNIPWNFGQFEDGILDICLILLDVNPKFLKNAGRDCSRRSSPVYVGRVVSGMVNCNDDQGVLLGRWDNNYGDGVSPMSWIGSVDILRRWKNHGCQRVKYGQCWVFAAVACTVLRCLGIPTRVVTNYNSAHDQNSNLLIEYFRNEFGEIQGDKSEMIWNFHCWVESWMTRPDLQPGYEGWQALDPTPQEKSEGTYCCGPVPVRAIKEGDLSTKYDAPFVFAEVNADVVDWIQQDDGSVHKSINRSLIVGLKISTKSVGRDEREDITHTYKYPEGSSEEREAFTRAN
Summary of the method: as §1

[10] = tested on: TG2-knockout BMM; experiment: Uptake by bone marrow derived macrophages from TG2-knockout mice; format: cell-based, mouse; settings: triplicates
Summary of the method: (§2)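 Bone marrow from female C57BL6 or TG2-knockout mice, red cells removed, plated at 8x10^6 cells in RPMI/10% FBS with 20 ng/mL M-CSF. Fed on days 2 and 4, adherent cells harvested with 5 mM EDTA on day 5. Cy5-33mer uptake imaged by confocal; triplicates, mean ± SD.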

[11] = tested on: wild-type bone marrow derived macrophages (BMM); experiment: Uptake by bone marrow derived macrophages from wild-type mice; format: cell-based, mouse; settings: ± α2M; triplicates
Summary of the method: as §2

[12] = tested on: wild-type BMDCs; experiment: Uptake by BMDCs from wild-type mice; format: cell-based, mouse
Summary of the method: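 Bone marrow flushed from tibia and femur of female C57BL6 or TG2-knockout mice, red cells removed. Cells seeded at 2x10^6 per 10-cm dish in RPMI/10% FBS with 10 ng/mL GM-CSF, fed on days 3 and 6, suspension cells harvested day 8. Probed with HB230 or Cy5-33mer; confocal, DAPI counterstain.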

## NCCCCCNC(=O)CCCC[C@@H]1SC[C@@H]2NC(=O)N[C@@H]21 [5-BP, 5-biotinamidopentylamine]
[1]
  TG2 substrate activity in words: relatively weak nucleophilic substrate
[2]
  labeling/staining pattern: label bound to extracellular matrix proteins (e.g., fibronectin) in a predictably fibrous pattern
[2]; listed as 5BP
  labeling/staining pattern: fibrous incorporation pattern

## O=C(N/N=C/c1cc(O)c(O)cc1O)c1cc2ccccc2cc1O [Dyno-4a]
[3]
  inhibition of large endocytic puncta (33mer + α2M): strong inhibition of α2M and peptide colocalization as large endocytic puncta; also recorded: abrogate the appearance of large puncta

## O=C1NC(=NS(=O)(=O)c2cccc3ccccc23)S/C1=C\c1ccc(Br)cc1 [Pitstop-2]
[4]
  effect of Pitstop on cell surface 33mer: dose-dependent reduction of cell-surface 33mer labeling
[3]
  inhibition of large endocytic puncta (33mer + α2M): strong inhibition of α2M and peptide colocalization as large endocytic puncta
[3]; listed as Pitstop
  inhibition of large endocytic puncta (33mer + α2M): abrogate the appearance of large puncta

## NCCSSCCN [cystamine, reference compound]
[5]; fluorescent α2M 100 μg/mL, CK805 10 μM, cystamine 100 μM
  effect on α2M internalization (large puncta): unable to promote rapid internalization of fluorescent α2M; also recorded: do not yield the larger puncta at saturating concentrations
[6]
  TG2 inactivation mechanism in words: inactivates TG2 by promoting C370-C371 disulfide bond formation

## AC-PQLPF-NH2
[7]; absence of α2M
  kcat: 0.15 ± 0.017 s⁻¹
[7]; presence of α2M
  kcat: 0.13 ± 0.017 s⁻¹
[8]; absence of α2M
  kcat: 0.583 ± 0.017 s⁻¹
[8]; presence of α2M
  kcat: 0.483 ± 0.017 s⁻¹
[9]; absence of α2M
  kcat: 0.12 ± 0.0033 s⁻¹
[9]; presence of α2M
  kcat: 0.12 ± 0.005 s⁻¹

## H-LQLQPFPQPQLPYPQPQLPYPQPQLPYPQPQPF-Rink resin [SulfoCy5-native-33mer]
[10]
  uptake by TG2-knockout BMM: do not internalize 33mer
[11]
  uptake by wild-type BMM: robustly internalized the 33mer in the presence, but not absence, of α2M
[12]
  uptake by wild-type BMDCs: take up HB230 and 33mer

## TG2: recombinant human transglutaminase 2
[8]; deamidation of Ac-PQLPF-NH2, pH 4.2-7.2, steady-state, triplicates
  pH-dependence of TG2 catalytic activity: preserved upon acidification until at least pH 5

## fibronectin
[5]; 100 μg/mL fluorescent α2M, increasing exogenous fibronectin
  endocytosis of fibronectin / effect on α2M puncta: dose-dependence increase in the abundance of large but not small puncta; also recorded: endocytosis of extracellular fibronectin via this pathway

## methyl-β-cyclodextrin [MβCD]
[3]
  inhibition of large endocytic puncta (33mer + α2M): strong inhibition of α2M and peptide colocalization as large endocytic puncta; also recorded: abrogate the appearance of large puncta

B1: RAP: potent endogenous antagonist of α2M binding to LRP-1, receptor associated protein (protein, UniProt P30533 35-357, looked up)
Alpha-2-macroglobulin …: YSREKNQPKPSPKRESGEEFRMEKLNQLWEKAQRLHLPPVRLAELHADLKIQERDELAWKKLKLDGLDEDGEKEARLIRNLNVILAKYGLDGKKDARQVTSNSLSGTQEDGLDDPRLEKLWHKAKTSGKFSGEELDKLWREFLHHKEKVHEYNVLLETLSRTEEIHENVISPSDLSDIKGSVLHSRHTELKEKLRSINQGLDRLRRVSHQGYSTEAEFEEPRVIDLWDLAQSANLTDKELEAFREELKHFEAKIEKHNHYQKQLEIAHEKLRHAESVGDGERVSRSREKHALLEGRTKELGYTVKKHLQDLSGRISRARHNEL
[3]; RAP prior to Cy5-33mer and α2M
  inhibition of large 33mer-containing puncta by LRP-1 antagonist: inhibits the formation of large 33mer-containing puncta; also recorded: fully ablated the formation of large puncta

B2: TRX: recombinant human thioredoxin (protein, UniProt P10599 2-105, looked up)
Thioredoxin: VKQIESKTAFQEALDAAGDKLVVVDFSATWCGPCKMIKPFFHSLSEKYSNVIFLEVDVDDCQDVASECEVKCMPTFQFFKKGQKVGEFSGANKEKLEATINELV
[2]; TRX added for duration of HB230 treatment
  dependence of probe labeling on TRX: strongly dependent
